Assay outcomes from PubChem.
M4 antag = antagonists of human muscarinic M4 receptor (CHRM4); 360,000 compounds, 0.73% hits; inhibition, % at 3 µM; AID 624125; P08173; CHO-hM4 cells, ACh EC80, Fluo-8 calcium fluorescence;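 active = inhibition above its plate's cutoff, the mean inhibition of sample wells plus 3 SD, cut at about 27% in these data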;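 note: 0% = acetylcholine EC80 with DMSO and 100% = DMSO without agonist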
Target sequence (P08173 whole entry, looked up): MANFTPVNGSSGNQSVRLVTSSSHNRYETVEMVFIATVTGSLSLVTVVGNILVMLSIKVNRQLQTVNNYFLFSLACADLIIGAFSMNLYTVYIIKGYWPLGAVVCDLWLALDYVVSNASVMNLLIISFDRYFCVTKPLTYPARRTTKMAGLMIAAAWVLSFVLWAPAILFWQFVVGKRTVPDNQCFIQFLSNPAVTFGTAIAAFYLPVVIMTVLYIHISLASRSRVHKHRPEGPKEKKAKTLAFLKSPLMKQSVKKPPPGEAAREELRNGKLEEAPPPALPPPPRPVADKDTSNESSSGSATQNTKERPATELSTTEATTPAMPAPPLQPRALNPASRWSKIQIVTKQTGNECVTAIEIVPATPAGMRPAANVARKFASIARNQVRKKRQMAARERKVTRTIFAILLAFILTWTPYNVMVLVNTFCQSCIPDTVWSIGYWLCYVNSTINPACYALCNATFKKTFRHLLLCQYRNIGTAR
M5 PAM = positive allosteric modulators of human muscarinic M5 receptor | P08912 | CHO-K1 hM5, Fluo-8 calcium, ACh EC20 PAM; 0% = ACh EC20, 100% = ACh EC100 | activation, % at 3 µM | 360,000 compounds, 0.3% hits;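 active = activation above the run cutoff, the mean activation of all test compounds plus 3 SD, cut at about 18% in these data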
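Measured by: Fluo-8 calcium fluorescence; material: human M5 receptor in CHO-K1 cells; schedule: Post-acetylcholine fluorescence recording 140 s; benchmarks: low control EC20 acetylcholine (0%), high control EC100 acetylcholine (100%); read-out: Max/basal fluorescence ratio as % of EC20–EC100 ACh window; compound: single dose, 3 µM nominal final test concentration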
M4 ag = agonists of human muscarinic M4 receptor (CHRM4) | P08173 | CHO-K1 hM4/Gqi5, Fluo-8 calcium fluorescence; vehicle 0%, full acetylcholine response 100% | activation, % at 3 µM | 360,000 compounds, 0.14% hits | AID 624127;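 active = activation above the run mean over all test wells plus 3 SD, cut at about 32% in these data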;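 note: peak over basal fluorescence ratio per well then scaled between controls; 0% = DMSO wells and 100% = acetylcholine at EC100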
CHRM5 antagonist = antagonists of human muscarinic M5 receptor (CHRM5). P08912. CHO-hM5 cells, Fluo-8 calcium fluorescence, ACh EC80. inhibition, % at 3 µM. 360,000 compounds, 0.59% hits;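 active = inhibition above a per-plate cutoff, the mean of that plate's test compounds plus 3 SD, cut at about 27% in these data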;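 note: 0% = acetylcholine EC80 with DMSO and 100% = DMSO without agonist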
M5 ag = agonists of human muscarinic M5 receptor (CHRM5). P08912. CHO-K1 hM5 cells, Fluo-8 calcium fluorescence; 0% DMSO wells, 100% maximal acetylcholine response. activation, % at 3 µM. 360,000 compounds, 0.19% hits;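 active = activation above the run's mean over test compounds plus 3 SD, cut at about 23% in these data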;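 note: signal is peak over basal fluorescence ratio across the kinetic read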
CHRM4 PAM = potentiates acetylcholine response at human M4 receptor; 360,000 compounds, 0.4% hits; P08173; activation, % at 3 µM; CHO-K1 hM4/Gqi5, Fluo-8 calcium fluorescence, ACh EC20; 0% = ACh EC20, 100% = maximal ACh;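 active = activation above its plate's cutoff, the mean activation of sample wells plus 3 SD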
* = called active by the depositor. Compounds with a hit are over-represented: about 1.8% of the library has one in this group of screens.

SMILES | M4 antag | M5 PAM | M4 ag | CHRM5 antagonist | M5 ag | CHRM4 PAM
CCOCCc1nnc(NC(=O)Cc2c(F)cccc2Cl)s1 | -13 | 5 | -1 | 2 | -2 | 19*
O=[N+]([O-])c1cc2cccnc2c2ncccc12 | -9 | 0 | 1 | -3 | 2 | 12*
CCC(C)(C)NC(=O)C(c1ccco1)N(C(=O)CNC(=O)c1cccs1)c1cccnc1 (stereo not given) | -12 | 29* | 6 | 29* | -1 | 4
COc1c(C)cc(C(=O)C2CCCN(C(=O)c3cc(C4CC4)[nH]n3)C2)cc1C (stereo not given) | 2 | -1 | 2 | 9 | -2 | -4
Cc1ccc2nc(NCCNC(=O)c3ccccc3)c(C#N)cc2c1 | 51* | 12 | 0 | 5 | 0 | -14
CC(Cc1ccccn1)NC(=O)c1ccc(OC2CCN(Cc3ccccn3)CC2)cc1 (stereo not given) | 12 | 4 | 2 | -5 | -5 | 18*
COc1ccc(C(C)=O)c(OCC(=O)NCCC2=CCCCC2)c1 | 1 | -5 | 9 | 9 | 2 | -5
O=C(NCC(=O)N1CCOCC1)c1ccc(Cl)c(Cl)c1 | -9 | 3 | 1 | 9 | 5 | 8
Cc1cc(=O)[nH]c(SCC(=O)N2CCN(C(c3ccccc3)c3ccccc3)CC2)n1 | 20 | -24 | 0 | 32* | -8 | -17
COc1cccc(C2SCC(=O)N2c2ccc(Br)cc2)c1OC (stereo not given) | 66* | -20 | -2 | 35* | -8 | -39
CNC(=O)OCc1cocc1COC(=O)NC | -5 | -2 | 1 | 0 | 3 | 14
COc1ccc(-n2c(C)c(C)c3c(NCCN(C)C)ncnc32)cc1 | -5 | 29* | 2 | 14 | 5 | 0
OC1(c2cccc(C(F)(F)F)c2)CCN(c2ncnc3c2[nH]c2ccc(F)cc23)CC1 | 20 | -22 | 15 | 31* | 1 | -19
CCCCNC(=O)NC1(C(F)(F)F)Oc2ccccc2O1 | -6 | 2 | 0 | -7 | -7 | 2
O=C(c1ccccc1)N1N=C(c2ccc(F)cc2)CC1(O)C(F)(F)F (stereo not given) | 1 | -1 | -1 | 2 | -5 | -1
O=C(CN1C(=O)CSC1=O)c1ccccc1 | -11 | 45* | 1 | -6 | -3 | 9
COc1cc(/C=C2\S/C(=N/S(=O)(=O)c3ccc(C)cc3)NC2=O)c([N+](=O)[O-])cc1OC | 13 | 7 | 0 | -5 | -1 | 4
Cc1ccc(NC(=O)CC2CCCC2)c(Br)c1 | 1 | 2 | 1 | 5 | -3 | 3
CC(=NNc1nc2ccccc2s1)c1ccncn1 | 58* | -1 | 23 | 15 | 14 | -2
CC(C)(C)N(Cc1ccccc1)C(=O)c1ccc(Cl)cc1[N+](=O)[O-] | 27* | -19 | 2 | 11 | -9 | -18
OCCN(CCO)CC(O)CN1c2ccccc2Sc2ccccc21 (stereo not given) | 16 | -3 | 2 | 10 | -7 | -7
CC1=C(C(=O)N(C(C)C)C(C)C)CC(CC(=O)NCCc2ccccn2)C(=O)N1Cc1ccc(F)cc1 (stereo not given) | -11 | 0 | 0 | 4 | -1 | 10
CCN1CCN(c2ncnc3c2nnn3Cc2ccccc2)CC1 | -6 | -7 | 2 | 2 | -10 | 2
Cc1noc(C)c1CSCC(=O)N1CCN(c2ccc([N+](=O)[O-])cc2)CC1 | 18 | -25 | 18 | 29* | 2 | -16
O=C(Nc1cccc(Cl)c1)Nc1cccc(Cl)c1 | 3 | -23 | 16 | 23 | -1 | -2
SMILES | M4 antag | M5 PAM | M4 ag | CHRM5 antagonist | M5 ag | CHRM4 PAM
Cc1c(C(c2ccccc2O)c2c(C)n(C)n(-c3ccccc3)c2=O)c(=O)n(-c2ccccc2)n1C | -2 | 6 | 1 | 5 | 0 | 13
O=[N+]([O-])c1ccc(-c2cccnc2)cc1 | 3 | 18* | 1 | 4 | 2 | 1
CC(C)NC(=O)c1cc(C2CCCCN2S(=O)(=O)c2cccs2)on1 (stereo not given) | 2 | -2 | 0 | 12 | 2 | -3
Cc1cc(C)nc(Nc2nc3ccccc3o2)n1 | -10 | -9 | 0 | 15 | -3 | -6
COc1ccc(CCNc2c(C)c(C)nc3ncnn23)cc1 | 6 | -23 | 13 | 29* | 11 | -1
O=C(CN1C(=O)NC2(CCCCC2)C1=O)Oc1ccc2ccc(=O)oc2c1 | 7 | -9 | 1 | 8 | 2 | 6
O=C(CCCCCn1c(=S)[nH]c2cc3c(cc2c1=O)OCO3)N1CCN(C2CCCCC2)CC1 | 12 | -15 | 10 | 31* | -5 | -27
NC(Cc1ccc(C(F)(F)F)cc1)c1csc(NC(=O)NCCc2ccccc2)n1 (stereo not given) | 41* | 4 | 39* | 4 | 4 | -8
COc1cc(NC(=O)COc2cc(O)c3c(c2)OC(C)(C)CC3=O)cc(OC)c1OC | 3 | -25 | 31 | 43* | 13 | -10
COc1ccc(/C=C2/SC(=O)N(CCNC(=O)C3CC(=O)N(Cc4ccccc4)C3)C2=O)cc1 (stereo not given) | 0 | -4 | 12 | 3 | 2 | -7
O=[N+]([O-])c1c(Nc2ccccc2O)ccc2nonc12 | 8 | 3 | 2 | -5 | -2 | -8
O=C(Cc1ccccc1Cl)c1ccccc1 | -15 | 9 | 1 | -2 | -2 | 27*
CCOC(=O)C1(CC2CCCCO2)CCN(Cc2cc3ccccc3[nH]2)CC1 (stereo not given) | 59* | -21 | 125* | 34* | 62* | -24
NC(=O)CC(NC(=O)Cc1cccc2ccccc12)c1ccc(NCCOc2ccccc2)c([N+](=O)[O-])c1 (stereo not given) | 5 | 1 | 2 | 6 | 1 | 28*
N#CCCN(C(=O)COC(=O)c1ccc(CNS(=O)(=O)c2ccc(F)c(Cl)c2)cc1)c1ccc(F)cc1 | 50* | -19 | 15 | 22 | -3 | -17
COC(C[C@@H]1O[C@H]1C(=O)COCc1ccccc1)OC | -1 | 4 | 2 | -1 | 4 | 25*
N#Cc1ccccc1OCC(=O)OCC(=O)N1CCCC1 | 2 | -6 | -1 | 16 | 2 | 4
